The target in series [1] is protein phosphatase 2A (PP2A) (Homo sapiens, UniProt P67775). Put plainly: Protein phosphatase 2A inhibition assay. Type of series: biochemical. Summed up: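 Colorimetric PP2A inhibition after a published method. Samples incubated 1 h at room temperature and read at 405 nm. A standard curve of the parent toxin was prepared identically to the samples. Isolated metabolite concentrations were set by LC-MS against a single-point calibration (10 μL of 6.2 μM parent toxin, 50 ng). IC50 taken from activity versus log concentration curves.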

In series [2] the target is CYP3A4 (Homo sapiens, UniProt P08684). Put plainly: Incubation of OA with recombinant CYP3A4 and CYP3A4 enzyme kinetics. Type of series: in vitro ADME.
Series [3] in a line: Incubation of OA with pooled human liver microsomes. Type of series: in vitro ADME. The settings on record: 5 mg mL^-1 protein, 5 μM OA, 37 °C, 30 min. Background: Liver microsomes are vesicles of endoplasmic reticulum, rich in cytochrome P450 enzymes.
Series [4] concerns various liver cell lines. Conditions: depending on cell line; ref Souid-Mensi, et al., 2008; cited from earlier work.
Series [5] deals with CYP3A5 (Homo sapiens, UniProt P20815). Briefly: Incubation of OA with recombinant CYP3A5. Type of series: in vitro ADME. The settings on record: CYP 3A5 reaction, after 6 hrs of incubation.
The test system of series [6] is CYP1A1, 1A2, 2C8, 2C9, 2C19, 2D6, 2E1. Put plainly: Incubation of OA with the seven other recombinant P450s. Type of series: in vitro ADME, human. Conditions: same incubation conditions, limit of detection 0.1 ng OA.

Read-outs that look alike come from different tables or passages of the source.

Data on two compounds can be found in publication PMC2813889 (Toxicon : official journal of the International Society on …, 2009).

CYP3A4, sequence (P08684 whole entry): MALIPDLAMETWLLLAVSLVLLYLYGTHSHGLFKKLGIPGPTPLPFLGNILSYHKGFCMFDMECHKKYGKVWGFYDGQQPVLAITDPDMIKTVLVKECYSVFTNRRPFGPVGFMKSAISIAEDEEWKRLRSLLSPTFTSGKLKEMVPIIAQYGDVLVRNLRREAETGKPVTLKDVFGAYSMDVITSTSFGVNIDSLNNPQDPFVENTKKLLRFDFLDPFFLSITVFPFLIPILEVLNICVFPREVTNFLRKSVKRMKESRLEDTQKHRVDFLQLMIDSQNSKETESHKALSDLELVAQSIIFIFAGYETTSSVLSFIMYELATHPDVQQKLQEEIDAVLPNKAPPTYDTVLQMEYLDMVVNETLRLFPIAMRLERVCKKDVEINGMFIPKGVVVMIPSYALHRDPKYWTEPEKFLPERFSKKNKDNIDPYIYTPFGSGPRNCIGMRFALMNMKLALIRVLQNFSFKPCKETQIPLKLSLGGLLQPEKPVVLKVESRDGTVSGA
protein phosphatase 2A (PP2A), sequence (P67775 whole entry): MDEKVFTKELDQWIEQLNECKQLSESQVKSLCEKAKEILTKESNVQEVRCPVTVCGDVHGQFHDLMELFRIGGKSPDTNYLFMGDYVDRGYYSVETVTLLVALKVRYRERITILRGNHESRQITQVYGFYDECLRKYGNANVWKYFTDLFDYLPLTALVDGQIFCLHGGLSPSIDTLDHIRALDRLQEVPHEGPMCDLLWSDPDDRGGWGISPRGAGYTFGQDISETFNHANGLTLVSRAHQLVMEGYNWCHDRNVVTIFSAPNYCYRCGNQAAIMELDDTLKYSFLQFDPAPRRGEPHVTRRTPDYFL
CYP3A5, sequence (P20815 whole entry): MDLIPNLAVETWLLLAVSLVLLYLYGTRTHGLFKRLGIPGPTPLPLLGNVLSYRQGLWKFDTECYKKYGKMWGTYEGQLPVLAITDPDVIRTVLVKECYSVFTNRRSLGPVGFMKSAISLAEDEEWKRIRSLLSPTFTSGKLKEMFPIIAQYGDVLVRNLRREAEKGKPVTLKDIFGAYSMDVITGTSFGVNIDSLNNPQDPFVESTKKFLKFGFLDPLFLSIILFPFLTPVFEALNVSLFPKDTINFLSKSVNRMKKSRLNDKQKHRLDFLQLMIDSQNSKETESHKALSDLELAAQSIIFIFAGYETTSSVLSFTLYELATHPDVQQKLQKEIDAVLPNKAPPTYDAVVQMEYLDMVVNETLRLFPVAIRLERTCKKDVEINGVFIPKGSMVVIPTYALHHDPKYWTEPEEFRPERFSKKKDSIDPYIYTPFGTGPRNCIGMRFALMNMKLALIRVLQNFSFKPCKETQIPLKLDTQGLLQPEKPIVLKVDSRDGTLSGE

Consider 11S-hydroxy okadaic acid [metabolite 2], for which the IC50 in series [1] (read-out: IC50, inhibition of PP2A, 1 h at room temperature, read at 405 nm) amounted to 1.34 nM.
In the case of `C=C1[C@@H](O)[C@@H]2O[C@]3(CC[C@H](/C=C/[C@@H](C)[C@@H]4CC(C)=C[C@@]5(O[C@H](C[C@@](C)(O)C(=O)O)CC[C@H]5O)O4)O3)CC[C@H]2O[C@@H]1[C@@H](O)C[C@H](C)[C@H]1O[C@@]2(CCCCO2)CC[C@H]1C` [OA, Okadaic acid], the “overall yield of all four metabolites” value in series [2] (CYP3A4 reaction, after 6 hrs of incubation) is 31.3%; in series [5], 6.1%. In series [2] (double-reciprocal plots, OA 10 μM to 100 μM, 300 pmol 3A4), the “Vmax for the oxidation of OA by CYP3A4” value is 7.23 nmol of metabolites nmol^-1 min^-1. Further, the Km in series [2] (human, recombinant CYP3A4) is 73.4 µM. In addition, the “metabolite formation in pooled human liver microsomes” value in series [3] is “four metabolites, identical to those formed in CYP3A4 incubations, were produced”. Further, in series [4], the “LD50 for OA with various liver cell lines” value was 10 to 100 nM. In addition, the IC50 in series [1] is 0.61 nM. Besides, in series [6], the “metabolism of OA by the seven other P450s” value was “none of the seven other P450s metabolized OA”.

The IC50 is the midpoint of a concentration-inhibition curve. A word on the Km: it is the concentration of substrate that gives half-maximal velocity.
